ChEMBL document CHEMBL4038284, “Synthesis of novel quinoline-based 4,5-dihydro-1H-pyrazoles as potential anticancer, antifungal, antibacterial and antiprotozoal agents” (Eur J Med Chem, 2017)
Values after ≈ are worked out from the molar mass of the structure shown.

Assays:
Klebsiella pneumoniae [1] = experiment: Antibacterial activity against ESBL positive Klebsiella pneumoniae ATCC 700603 after 24 hrs by resazurin dye based microdilution assay; type: functional; conditions: Klebsiella pneumoniae, 700603, 24 h
Outline: (§1)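 MIC taken as the lowest concentration giving visible inhibition and/or by resazurin (1 mg/mL). Gentamicin was the control. Run in duplicate, repeated at least three times.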

Klebsiella pneumoniae [2] = experiment: Antibacterial activity against carbapenemase positive Klebsiella pneumoniae BAA 1705 after 24 hrs by resazurin dye based microdilution assay; type: functional; conditions: BAA 1705, 24 h; outline: as §1
Leishmania panamensis = experiment: Antileshmanial activity against EpiR/GFP fused Leishmania panamensis MHOM/CO/87/UA140 intracellular amastigotes infected in human […] cells after 72 hrs by flow cytometric method; type: functional, cell-based; conditions: MHOM/CO/87/UA140, 72 h
Outline: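 PMA-treated U-937 cells (3 × 10^5 cells/mL) infected with stationary-phase GFP L. panamensis promastigotes (15:1), 3 h at 34 °C, then washed. After 24 h, compounds added at 50, 12.5, 3.125 and 0.78 µg/mL for 72 h at 37 °C. EC50 by Probit; triplicate, two experiments.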

Candida albicans [3] = experiment: Antifungal activity against Candida albicans ATCC 10231 incubated for 48 hrs under dark condition by broth microdilution method; type: functional; conditions: ATCC 10231, 48 h
Outline: (§2)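 CLSI M27-A3 broth microdilution in RPMI-1640, DMSO ≤1%, compounds at 250-0.98 µg/mL final. Inoculum 1-5 × 10^3 CFU/mL. Incubated 48 h at 30 °C in a moist dark chamber, read at OD405. MIC80 and MIC50 taken from % inhibition dose-response curves (mean ± SEM, triplicate). Amphotericin B was the positive control.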

Cryptococcus neoformans [4] = experiment: Antifungal activity against Cryptococcus neoformans ATCC 32264 incubated for 48 hrs under dark condition by broth microdilution method; type: functional; conditions: ATCC 32264, 48 h; outline: as §2
Candida albicans [5] = experiment: Growth inhibition of Candida albicans ATCC 10231 at 250 ug/ml incubated for 48 hrs under dark condition by broth microdilution method relative to control; type: functional; conditions: ATCC 10231, 48 h, read-out: GI
Outline: (§3)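 CLSI M27-A3 broth microdilution in RPMI-1640, DMSO ≤1%. Inoculum 1-5 × 10^3 CFU/mL. Incubated 48 h at 30 °C, dark. % inhibition = 100 − (OD405 test − sterility control)/(OD405 growth control − sterility control), with growth and sterility control wells. Triplicate.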

Candida albicans [6] = experiment: Growth inhibition of Candida albicans ATCC 10231 at 125 ug/ml incubated for 48 hrs under dark condition by broth microdilution method relative to control; type: functional; conditions: ATCC 10231, 48 h, read-out: GI; outline: as §3
Candida albicans [7] = experiment: Growth inhibition of Candida albicans ATCC 10231 at 62.5 ug/ml incubated for 48 hrs under dark condition by broth microdilution method relative to control; type: functional; conditions: ATCC 10231, 48 h, read-out: GI; outline: as §3
Candida albicans [8] = experiment: Growth inhibition of Candida albicans ATCC 10231 at 31.25 ug/ml incubated for 48 hrs under dark condition by broth microdilution method relative to control; type: functional; conditions: ATCC 10231, 48 h, read-out: GI; outline: as §3
Candida albicans [9] = experiment: Growth inhibition of Candida albicans ATCC 10231 at 15.62 ug/ml incubated for 48 hrs under dark condition by broth microdilution method relative to control; type: functional; conditions: ATCC 10231, 48 h, read-out: GI; outline: as §3
Candida albicans [10] = experiment: Growth inhibition of Candida albicans ATCC 10231 at 7.8 ug/ml incubated for 48 hrs under dark condition by broth microdilution method relative to control; type: functional; conditions: ATCC 10231, 48 h, read-out: GI; outline: as §3
Candida albicans [11] = experiment: Growth inhibition of Candida albicans ATCC 10231 at 3.4 ug/ml incubated for 48 hrs under dark condition by broth microdilution method relative to control; type: functional; conditions: ATCC 10231, 48 h, read-out: GI
Cryptococcus neoformans [12] = experiment: Growth inhibition of Cryptococcus neoformans ATCC 32264 at 250 ug/ml incubated for 48 hrs under dark condition by broth microdilution method relative to control; type: functional; conditions: ATCC 32264, 48 h, read-out: GI; outline: as §3
Cryptococcus neoformans [13] = experiment: Growth inhibition of Cryptococcus neoformans ATCC 32264 at 125 ug/ml incubated for 48 hrs under dark condition by broth microdilution method relative to control; type: functional; conditions: ATCC 32264, 48 h, read-out: GI; outline: as §3
Cryptococcus neoformans [14] = experiment: Growth inhibition of Cryptococcus neoformans ATCC 32264 at 62.5 ug/ml incubated for 48 hrs under dark condition by broth microdilution method relative to control; type: functional; conditions: ATCC 32264, 48 h, read-out: GI; outline: as §3
Cryptococcus neoformans [15] = experiment: Growth inhibition of Cryptococcus neoformans ATCC 32264 at 31.25 ug/ml incubated for 48 hrs under dark condition by broth microdilution method relative to control; type: functional; conditions: ATCC 32264, 48 h, read-out: GI; outline: as §3
Cryptococcus neoformans [16] = experiment: Growth inhibition of Cryptococcus neoformans ATCC 32264 at 15.62 ug/ml incubated for 48 hrs under dark condition by broth microdilution method relative to control; type: functional; conditions: ATCC 32264, 48 h, read-out: GI; outline: as §3
Cryptococcus neoformans [17] = experiment: Growth inhibition of Cryptococcus neoformans ATCC 32264 at 7.8 ug/ml incubated for 48 hrs under dark condition by broth microdilution method relative to control; type: functional; conditions: ATCC 32264, 48 h, read-out: GI; outline: as §3
Cryptococcus neoformans [18] = experiment: Growth inhibition of Cryptococcus neoformans ATCC 32264 at 3.4 ug/ml incubated for 48 hrs under dark condition by broth microdilution method relative to control; type: functional; conditions: ATCC 32264, 48 h, read-out: GI
Staphylococcus aureus [19] = experiment: Antibacterial activity against methicillin-sensitive Staphylococcus aureus ATCC 25923 after 24 hrs by resazurin dye based microdilution assay; type: functional; conditions: ATCC 25923, 24 h; outline: as §1
Staphylococcus aureus [20] = experiment: Antibacterial activity against methicillin-resistant Staphylococcus aureus ATCC 43300 after 24 hrs by resazurin dye based microdilution assay; type: functional; conditions: ATCC 43300, 24 h
Outline: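 Broth microdilution in Mueller Hinton broth, inoculum 5 × 10^5 – 8 × 10^5. Compound stocks diluted in MHB with 5% DMSO and 0.1% Tween 80. Incubation 24 h at 35-37 °C. MIC is the lowest concentration with visible growth inhibition and/or by resazurin (1 mg/mL) read-out. Gentamicin as control. Run in duplicate, replicated at least three times.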

Staphylococcus aureus [21] = experiment: Antibacterial activity against vancomycin-intermediate Staphylococcus aureus after 24 hrs by resazurin dye based microdilution assay; type: functional; outline: as §1
Escherichia coli = experiment: Antibacterial activity against Escherichia coli ATCC 25922 after 24 hrs by resazurin dye based microdilution assay; type: functional; conditions: ATCC 25922, 24 h; outline: as §1
Pseudomonas aeruginosa = experiment: Antibacterial activity against Pseudomonas aeruginosa ATCC 27853 after 24 hrs by resazurin dye based microdilution assay; type: functional; conditions: ATCC 27853, 24 h; outline: as §1
Neisseria gonorrhoeae = experiment: Antibacterial activity against beta lactamase positive Neisseria gonorrhoeae ATCC 31426 by oxidase test; type: functional
Outline: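 Agar dilution MIC on GC agar with 1% isovitalex containing increasing compound concentrations. Plates inoculated with about 1×10^4 CFU (5 µL). MIC is the lowest concentration that inhibited growth, with growth confirmed by oxidase test. Run in duplicate, repeated at least three times.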

Plasmodium falciparum = experiment: Antiplasmodial activity against chloroquine-sensitive Plasmodium falciparum 3D7 assessed as reduction in parasitic LDH activity after 48 hrs by Malstat reagent based […] method; type: functional; conditions: 3D7, 48 h
Outline: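 Unsynchronized P. falciparum 3D7 at 0.5% parasitemia and 1% hematocrit in RPMI with 3% Albumax II. Exposed to 100, 25, 6.25 and 1.56 µg/mL for 48 h at 37 °C under 90% N2/5% CO2/5% O2. After three freeze-thaw cycles, LDH measured with Malstat and NBT/PES, 1 h in the dark, read at 650 nm. IC50 by Probit; triplicate, ≥2 experiments.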

U-937 = experiment: Cytotoxicity against human U937 cells after 72 hrs by MTT assay; type: cell-based; conditions: u-937, 72 h
Outline: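 Exponentially growing U-937 at 1 × 10^5 cells/mL in RPMI-1640 with 10% FBS were exposed to 200, 50, 12.5 and 3.125 µg/mL for 72 h at 37 °C, 5% CO2. MTT for 3 h, stopped with isopropanol/SDS, formazan read at 570 nm, blank-corrected. LC50 by Probit from % viability against untreated cells. Triplicate, at least two independent experiments.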

Trypanosoma cruzi = experiment: Antitrypanosomal activity against Trypanosoma cruzi Tulahuen intracellular amastigote harboring LacZ infected in human U937 cells after 72 hrs by CPRG/Nonidet reagent based spectrophotometric method; type: functional, cell-based; conditions: U-937, 72 h
Outline: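 U-937 cells at 2.5 × 10^5 cells/mL in RPMI-1640 with 10% serum and 0.1 µg/mL PMA were infected with β-galactosidase-transfected Tulahuen epimastigotes at 5 parasites per cell. Infected cells were exposed to 50, 12.5, 3.125 and 0.78 µg/mL for 72 h. CPRG (100 uM) and 0.1% Nonidet P-40 were added for 3 h, read at 570 nm. EC50 by Probit. Triplicate, at least two experiments; benznidazole as reference.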

SMILES | MIC (Klebsiella pneumoniae [1]) | MIC (Klebsiella pneumoniae [2]) | EC50 (Leishmania panamensis) | MIC50 (Candida albicans [3]) | MIC80 (Candida albicans [3]) | MIC50 (Cryptococcus neoformans [4]) | MIC80 (Cryptococcus neoformans [4]) | inhibition of growth at 250 µg/mL (Candida albicans [5]) | inhibition of growth at 125 µg/mL (Candida albicans [6]) | inhibition of growth at 62.5 µg/mL (Candida albicans [7]) | inhibition of growth at 31.25 µg/mL (Candida albicans [8]) | inhibition of growth at 15.62 µg/mL (Candida albicans [9]) | inhibition of growth at 7.8 µg/mL (Candida albicans [10]) | inhibition of growth at 3.4 µg/mL (Candida albicans [11]) | inhibition of growth at 250 µg/mL (Cryptococcus neoformans [12]) | inhibition of growth at 125 µg/mL (Cryptococcus neoformans [13]) | inhibition of growth at 62.5 µg/mL (Cryptococcus neoformans [14]) | inhibition of growth at 31.25 µg/mL (Cryptococcus neoformans [15]) | inhibition of growth at 15.62 µg/mL (Cryptococcus neoformans [16]) | inhibition of growth at 7.8 µg/mL (Cryptococcus neoformans [17]) | other results
COc1cc(C2=NN(c3cc(Cl)cc(Cl)c3)C(c3cccc(Nc4ccnc5cc(Cl)ccc45)c3)C2)cc(OC)c1OC (stereo not given) | > 1000 µg/mL | > 1000 µg/mL | 16.5 µg/mL (≈ 26 µM) | ≥ 250 µg/mL | ≥ 250 µg/mL | ≥ 250 µg/mL | ≥ 250 µg/mL | 20.3% | 10.6% | 5.81% | 5.79% | 2.69% | 1.1% | 0.27% | 25.6% | 6.13% | 3.82% | 3.54% | 3.54% | 3.27% | inhibition of growth at 3.4 µg/mL (Cryptococcus neoformans [18]): 0%; MIC (Staphylococcus aureus [19]): > 1000 µg/mL; MIC (Staphylococcus aureus [20]): > 1000 µg/mL; MIC (Staphylococcus aureus [21]): > 1000 µg/mL; MIC (Escherichia coli): > 1000 µg/mL; MIC (Pseudomonas aeruginosa): > 1000 µg/mL; MIC (Neisseria gonorrhoeae): > 1000 µg/mL; EC50 (Plasmodium falciparum): 10.9 µg/mL (≈ 17.2 µM); LC50 (U-937): > 200 µg/mL; EC50 (Trypanosoma cruzi): 21.9 µg/mL (≈ 34.6 µM)
Clc1ccc(N2N=C(c3ccc(Br)cc3)CC2c2cccc(Nc3ccnc4cc(Cl)ccc34)c2)cc1 (stereo not given) | > 1000 µg/mL | > 1000 µg/mL | 16 µg/mL (≈ 27.2 µM) | ≥ 250 µg/mL | ≥ 250 µg/mL | ≥ 250 µg/mL | ≥ 250 µg/mL | 39.6% | 23.4% | 13.7% | 7.39% | 6.77% | 6.28% | 3.47% | 27.5% | 23% | 17.8% | 17% | 0.14% | 0% | inhibition of growth at 3.4 µg/mL (Cryptococcus neoformans [18]): 0%; MIC (Staphylococcus aureus [19]): > 1000 µg/mL; MIC (Staphylococcus aureus [20]): > 1000 µg/mL; MIC (Staphylococcus aureus [21]): > 1000 µg/mL; MIC (Escherichia coli): > 1000 µg/mL; MIC (Pseudomonas aeruginosa): > 1000 µg/mL; MIC (Neisseria gonorrhoeae): > 1000 µg/mL; EC50 (Plasmodium falciparum): 10.3 µg/mL (≈ 17.4 µM); LC50 (U-937): 35.7 µg/mL (≈ 60.7 µM); EC50 (Trypanosoma cruzi): 29.5 µg/mL (≈ 50.1 µM)
O=C(/C=C/c1cccc(Nc2ccnc3cc(Cl)ccc23)c1)c1ccc(Cl)cc1 | > 1000 µg/mL | > 1000 µg/mL | 0.79 µg/mL (≈ 1.88 µM) | 62.5 µg/mL (≈ 149 µM) | ≥ 250 µg/mL | 7.8 µg/mL (≈ 18.6 µM) | 7.8 µg/mL (≈ 18.6 µM) | 78.4% | 68.2% | 50.3% | 41.8% | 39.4% | 29% | 15.3% | 100% | 100% | 100% | 100% | 89% | 82% | inhibition of growth at 3.4 µg/mL (Cryptococcus neoformans [18]): 49.8%; MIC (Staphylococcus aureus [19]): > 1000 µg/mL; MIC (Staphylococcus aureus [20]): > 1000 µg/mL; MIC (Staphylococcus aureus [21]): > 1000 µg/mL; MIC (Escherichia coli): > 1000 µg/mL; MIC (Pseudomonas aeruginosa): > 1000 µg/mL; MIC (Neisseria gonorrhoeae): > 1000 µg/mL; EC50 (Plasmodium falciparum): 209 µg/mL (≈ 497 µM); LC50 (U-937): 0.7 µg/mL (≈ 1.67 µM); EC50 (Trypanosoma cruzi): 0.72 µg/mL (≈ 1.72 µM)
